# The full list was thinned out, with hits kept by preference.
# ABCB1 block – ABCB1 efflux pump inhibitors, primary screen, cell-based, multiplex, flow cytometry, ABCG2 counter-screen; ATP-dependent translocase ABCB1 (Homo sapiens), P08183; CCRF-Adr cells, JC-1 efflux; inhibition, % at 6.6 µM; 190,000 tested, 0.067% active; in the data active means inhibition above about 40%;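 further: 0% = vehicle and 100% = reference inhibitor; higher value means more JC-1 retained so stronger ABCB1 efflux block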
# ABCG2 inh – ABCG2 efflux pump inhibitors, primary screen, multiplex with ABCB1, IgMXP3 cells, flow cytometry | Broad substrate specificity ATP-binding cassette transporter ABCG2 (Homo sapiens), Q9UNQ0 | JC-1 efflux | inhibition, % at 6.6 µM | 190,000 tested, 0.1% active | AID 1325, 2008;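 active means inhibition above 80%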;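 further: 0% = DMSO and 100% = nicardipine control wells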
# Target sequence (Q9UNQ0 whole entry, looked up): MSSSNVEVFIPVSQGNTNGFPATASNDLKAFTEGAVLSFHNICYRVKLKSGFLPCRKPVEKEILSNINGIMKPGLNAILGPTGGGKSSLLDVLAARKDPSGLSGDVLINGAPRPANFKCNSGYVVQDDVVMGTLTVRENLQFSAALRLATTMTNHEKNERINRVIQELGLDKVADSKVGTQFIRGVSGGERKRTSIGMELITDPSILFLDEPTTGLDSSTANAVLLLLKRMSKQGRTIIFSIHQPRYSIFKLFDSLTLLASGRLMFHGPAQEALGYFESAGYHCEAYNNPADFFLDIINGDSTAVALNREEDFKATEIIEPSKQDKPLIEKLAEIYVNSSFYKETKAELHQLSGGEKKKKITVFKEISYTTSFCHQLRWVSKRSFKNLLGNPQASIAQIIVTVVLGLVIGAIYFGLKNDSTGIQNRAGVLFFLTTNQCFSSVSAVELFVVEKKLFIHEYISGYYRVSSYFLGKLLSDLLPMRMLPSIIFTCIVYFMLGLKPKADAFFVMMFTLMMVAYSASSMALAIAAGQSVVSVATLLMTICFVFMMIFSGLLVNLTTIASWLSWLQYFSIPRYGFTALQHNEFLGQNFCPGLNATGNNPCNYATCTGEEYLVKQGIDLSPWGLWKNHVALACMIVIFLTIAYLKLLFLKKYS
#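 material = IgMXP3 (ABCG2) plus far-red-tagged CCRF-Adr (ABCB1) cells | amount = 3 million cells/mL, equal mix of both lines | also added = JC-1 transporter substrate | dosing = one concentration, 6.6 µM final | schedule = 10 min at 25 °C | measured by = flow cytometric JC-1 green MFI at 530 nm | read-out basis = percent efflux inhibition, scaled nicardipine 100% to DMSO 0%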
# L major viab – Leishmania major promastigote growth inhibition, primary screen; Leishmania major promastigotes, resazurin fluorescence viability; inhibition, % at 10 µM; 200,000 tested, 9% active; AID 1063, 2008;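 further: promastigotes grown with compound for 44 hours at 28 °C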
# PKD1 inh – inhibitors of human PKD1 kinase, biochemical, fluorescence polarization; PKD1 kinase fluorescence polarization assay; Serine/threonine-protein kinase D1 (Homo sapiens), Q15139; AID 797, 2007; inhibition, % (concentration not given with the values); 200,000 tested, 0.056% active
# Avidin bead fluor – green autofluorescence of compounds with avidin beads – biophysical, 488/530 nm, flow cytometry, artefact control, profiling panel | compound fluorescence 488/530 nm; hits give high values | fluorescence (KMESF) at 10 µM | 220,000 tested, 0.38% active; in the data active means fluorescence above about 47
# GSH fluor – compound fluorescence on glutathione beads, profiling panel, artefact control, biophysical, 488/530 nm, flow cytometry | fluorescence (KMESF) at 10 µM | GSH beads flow cytometry, compound fluorescence 488/530 nm; hits give high values | 190,000 tested, 0.25% active; in the data active means fluorescence above about 89;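 further: glutathione beads carrying GST-tagged Bcl family fusion proteins plus one bare bead set; values are compound well signal with DMSO vehicle wells as background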
# The depositor's hits bear a star; nt = not tested or not shown. Unless noted, no stated cut-off is given here; in the data, active means inhibition above about 50%; inactive means the rest.
SMILES,ABCB1 block,ABCG2 inh,L major viab,PKD1 inh,Avidin bead fluor,GSH fluor
O=C(Nc1ccccc1Cl)c1ccccc1,0,0,-5,-4,9,21
Cc1nnc(N/N=C/c2cc([N+](=O)[O-])c(N3CCC(C)CC3)cc2N2CCC(C)CC2)n1N,0,0,100*,-5,8,19
COc1ccc(OCC(=O)NNC(=O)c2cccc(O)c2)cc1,1,2,-6,5,6,21
CCC(Sc1ncccn1)C(=O)Nc1cc(C)on1 (configuration not stated),0,-1,-6,-9,23,22
Cn1c(=O)n(Cc2ccccc2)c(=O)c2c1nc1n2CCCN1Cc1ccccc1,3,11,-5,-2,10,24
COC(=O)c1sccc1NC(=O)Nc1cccc(F)c1,0,9,-9,-9,9,11
COCCN1C=C(C(=O)OC)C(c2cc3c(cc2Br)OCO3)C(C(=O)OC)=C1,1,2,62*,4,39,13
Cc1noc(/C=C/c2cccs2)c1S(=O)(=O)N1CCC(C(=O)NCCCN2CCC(C)CC2)CC1,0,1,90*,2,6,12
O=C(Nc1ccc(Cl)cc1)N1CCC(CO)(Cc2ccccc2)CC1,1,10,-1,2,13,12
Cc1occc1C(=O)NNC1=CC(=O)CC(C)(C)C1,0,0,16,-8,12,9
CCOc1ccc(CN2CCN(S(=O)(=O)c3ccc(NC(C)=O)cc3)CC2)cc1,1,3,-3,-1,13,19
Cc1cc(C)c2nc(SCC(=O)NCCC3=CCCCC3)cc(C)c2c1,1,8,-2,3,11,9
COc1ccc(S(=O)(=O)N(C)CC(=O)N2CCN(c3ccc(F)cc3)CC2)cc1OC,1,6,-6,1,10,13
Cc1ccc(OCC(O)Cn2c(=N)n(Cc3ccccc3)c3ccccc32)cc1 (configuration not stated),2,-4,100*,8,15,35
CN(C)c1ccc(-n2cccc2/C=C/[N+](=O)[O-])cc1,0,4,97*,-5,11,9
CCCOC(=O)c1ccc(NC(=O)c2ccoc2C)cc1,0,60,0,-3,51*,27
Cc1ccc(NC(=O)C2CCN(c3cnccn3)CC2)cc1,0,2,78*,0,15,10
CCOc1cc(CNCCCN2CCOCC2)cc(Br)c1OCc1ccccc1Cl,0,1,101*,0,8,14
CCOc1cc(CNC(C)(C)CO)cc(Br)c1OCc1ccc(Cl)cc1Cl,1,6,100*,-10,18,15
O=C(COc1cccc(C(F)(F)F)c1)N1CCN(c2ccc(O)cc2)CC1,0,1,11,3,20,12
O=C(NCc1ccc2c(c1)OCO2)C1CCC(CNS(=O)(=O)c2ccc(Cl)cc2)CC1 (configuration not stated),0,1,-2,-1,4,19
CC1=C(C#N)C(=O)N(C2CCS(=O)(=O)C2)C(=O)/C1=C\c1ccco1 (configuration not stated),nt,nt,nt,nt,6,nt
CCOc1ccc(C2C(C(=O)Nc3ccccc3)=C(C)N=c3s/c(=C/c4cccc(OCC(=O)O)c4)c(=O)n32)cc1 (configuration not stated),-1,-6,-6,4,10,12
COc1ccc(-c2nc3ccccc3n2Cc2ccccc2)cc1,1,3,53*,-3,7,45
O=C(/C=C/c1cccs1)NC(=S)NNC(=O)c1ccccc1O,-2,-1,99*,1,8,69
SMILES,ABCB1 block,ABCG2 inh,L major viab,PKD1 inh,Avidin bead fluor,GSH fluor
COc1ccc(N=C2SC(C(=O)Nc3ccc(OC)cc3)CC(=O)N2CCN2CCOCC2)cc1 (configuration not stated),1,11,58*,21,6,15
COc1ccc2[nH]c(CN3CCC(CO)(CCOc4ccccc4)CC3)c(C)c2c1,2,3,88*,-6,10,9
O=[N+]([O-])c1cc2c(cc1/C=N/n1c(-c3ccccc3)n[nH]c1=S)OCO2,0,0,53*,-1,8,47
COc1ccc(OCc2cccc(C(=O)Nc3ccc(CN4CCCCC4)cc3)c2)cc1,16,37,78*,4,3,17
COc1ccc(C2C(C#N)=C(N)Oc3c2sc2nc(C)cc(C)c32)cc1 (configuration not stated),0,2,100*,-8,89*,6
CC1=C(C)Cc2c(OC(=O)c3ccccc3)ccc(OC(=O)c3ccccc3)c2C1,nt,nt,nt,nt,2,nt
Cc1cc(Cl)c(OCCOCCN2CCCCC2)c(Br)c1,0,0,97*,-9,12,8
COc1ccc(C(C)=O)cc1CSc1nc2ccccc2c(=O)n1-c1ccccc1C,6,3,78*,-5,11,14
CC(=O)Nc1ccc(OS(=O)(=O)c2ccc([N+](=O)[O-])cc2)cc1,0,1,23,-2,9,10
Cc1ccc(NC(=O)c2cc(-c3ccccc3)nn2-c2ccccc2)c(Br)c1,0,1,69*,-15,11,6
O=c1cc(C(Cl)(Cl)Cl)oc2c1ccc1ccccc12,-2,-7,98*,-6,5,30
C=CCNCCOc1c(C)cc(C)cc1Cl,1,2,-2,-5,4,6
COCC1CCCN(C(=O)c2ccc(OC3CCN(Cc4ccccn4)CC3)cc2)C1 (configuration not stated),0,0,-4,0,10,56
COc1cc2oc(=O)ccc2c(OC)c1CC(O)C(C)(C)O (configuration not stated),nt,nt,nt,nt,10,nt
COCCCNC(=S)NC1CC2CCC(C1)N2Cc1ccccc1 (configuration not stated),0,-1,24,1,8,15
COc1ccc(/C=N/OCC(=O)N2CC3(C)CC2CC(C)(C)C3)cc1OC (configuration not stated),0,1,65*,18,12,27
Oc1ccc(Br)cc1/C=N/Nc1ncc(-c2ccccc2)cn1,0,-1,-9,-7,20,26
N#Cc1c(N2CCN(C(=O)c3ccccc3Cl)CC2)nc(-c2ccccc2)c2c1CCCC2,1,3,43,-7,36,13
COc1ccc(CN2CCC(CO)(Cc3cccc(C(F)(F)F)c3)CC2)cc1Cn1cccn1,4,2,81*,10,10,8
COc1cccc(/C=N\NC(=O)C2C(=O)NCC2c2ccccc2)c1O (configuration not stated),0,3,96*,-1,9,27
O=C(OCCNc1nc(-c2ccccc2)nc2ccccc12)c1ccncc1,6,37,72*,-1,11,12

# Screening results from PubChem.
